Test results reported in ChEMBL document CHEMBL2021862, “5-imino-1,2,4-thiadiazoles: first small molecules as substrate competitive inhibitors of glycogen synthase kinase 3” (J Med Chem, 2012).
Calls of active or inactive are those of the source. The calls are words filed in the database; no cut-off is given here.

Target: T1, Glycogen synthase kinase-3 beta (Homo sapiens, UniProt P49841)
Assay: Inhibition of human recombinant GSK3beta at 10 uM after 30 mins by luminescence assay in presence of ATP
Summary of the method: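 Human recombinant GSK-3β (20 ng) with prephosphorylated polypeptide substrate 25 μM and ATP 1 μM in 50 mM HEPES pH 7.5, 1 mM EDTA, 1 mM EGTA, 15 mM Mg acetate. Final DMSO ≤1%. Incubated 30 min at 30 °C, stopped with Kinase-Glo reagent, and luminescence read after 10 min. Inhibition is relative to the no-inhibitor maximum. IC50 is the concentration giving 50% activity loss.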
Target sequence in this assay (P49841 whole entry, looked up): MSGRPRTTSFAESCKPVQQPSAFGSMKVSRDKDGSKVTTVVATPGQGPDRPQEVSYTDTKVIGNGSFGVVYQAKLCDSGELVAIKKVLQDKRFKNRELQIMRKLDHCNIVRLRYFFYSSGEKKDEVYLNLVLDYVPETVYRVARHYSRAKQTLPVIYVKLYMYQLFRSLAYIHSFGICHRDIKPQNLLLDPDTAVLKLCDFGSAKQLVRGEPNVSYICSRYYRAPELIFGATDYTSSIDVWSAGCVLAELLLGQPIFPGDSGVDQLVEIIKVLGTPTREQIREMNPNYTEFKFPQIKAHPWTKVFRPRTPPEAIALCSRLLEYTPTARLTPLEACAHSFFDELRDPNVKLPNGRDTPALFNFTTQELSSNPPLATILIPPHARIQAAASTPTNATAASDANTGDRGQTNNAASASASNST

SMILES | inhibition
OCCNC(=S)N/C(=N/c1cccc2ccccc12)c1ccccc1 | inactive
S=C(N/C(=N/c1ccccc1)c1ccccc1)NC1CCCCC1 | inactive
CCOC(=O)CNC(=S)N/C(=N/c1ccc(OC)cc1)c1ccccc1 | inactive
S=C(N/C(=N/c1ccccc1)c1ccccc1)Nc1ccccn1 | inactive
S=C(N/C(=N/c1ccccc1)c1ccccc1)Nc1ccccc1 | inactive
COc1ccc(/C(=N\c2ccccc2)NC(=S)Nc2ccccc2)cc1 | inactive
NC(=S)N/C(=N/c1ccccc1)c1ccccc1 | inactive
COc1ccc(/C(=N\c2ccccc2)NC(=S)NCCO)cc1 | inactive
CCOC(=O)C/N=c1\nc(-c2ccccc2)n(-c2ccc([N+](=O)[O-])cc2)s1 | > 60%
CCCCCNC(=S)N/C(=N/c1ccccc1)c1ccc(OC)cc1 | inactive
CCCCCNC(=S)N/C(=N/c1ccccc1)c1ccccc1 | inactive
C/C(=N\c1ccccc1)NC(=S)NCc1cccnc1 | inactive
COc1ccc(/N=C(/NC(=S)NCCO)c2ccccc2)cc1 | inactive
S=C(NCCN1CCOCC1)N/C(=N/c1ccccc1)c1ccccc1 | inactive
CCOC(=O)CNC(=S)N/C(=N/c1ccc([N+](=O)[O-])cc1)c1ccccc1 | inactive
OCCNC(=S)N/C(=N/c1ccccc1)c1cccc2ccccc12 | inactive
CCCCC/C(=N\c1ccccc1)NC(=S)NCc1cccnc1 | inactive
CCOC(=O)CNC(=S)N/C(=N/c1ccccc1)c1ccccc1 | inactive
OCCNC(=S)N/C(=N/c1ccccc1)c1ccccc1 | inactive
O=[N+]([O-])c1ccc(/N=C(/NC(=S)NCc2cccnc2)c2ccccc2)cc1 | inactive
c1ccc(/N=C(/N=c2/nc3ccccn3s2)c2ccccc2)cc1 | 14%
COc1ccc(/C(=N\c2ccccc2)NC(=S)NCc2cccnc2)cc1 | inactive
CCOC(=O)CNC(=S)N/C(=N/c1ccccc1)c1ccc(OC)cc1 | inactive
FC(F)(F)c1ccc(/C(=N\c2ccccc2)NC(=S)NCc2cccnc2)cc1 | inactive

Further lines, results first:

inhibition | SMILES
inactive | S=C(NCc1cccnc1)N/C(=N/c1ccccc1)c1ccccc1
> 60% | O=[N+]([O-])c1ccc(-n2s/c(=N/Cc3cccnc3)nc2-c2ccccc2)cc1
> 60% | c1ccc(-c2n/c(=N\Cc3cccnc3)sn2-c2cccc3ccccc23)cc1
> 60% | c1ccc(-n2s/c(=N/Cc3cccnc3)nc2-c2cccc3ccccc23)cc1 [listing 1 of 3 here]
> 60% | CCCCCc1n/c(=N\Cc2cccnc2)sn1-c1ccccc1
> 60% | c1ccc(Cn2s/c(=N/Cc3cccnc3)nc2-c2ccccc2)cc1
> 60% | CCCCC/N=c1\nc(-c2ccccc2)n(-c2ccccc2)s1
> 60% | OCC/N=c1\nc(-c2ccccc2)n(-c2cccc3ccccc23)s1
inactive | S=C(NCc1cccnc1)N/C(=N/c1cccc2ccccc12)c1ccccc1
inactive | S=C(NCc1cccnc1)N/C(=N/c1ccccc1)c1cccc2ccccc12
> 60% | CCCCC/N=c1\nc(-c2ccc(OC)cc2)n(-c2ccccc2)s1 [listing 1 of 2 here]
inactive | S=C(NCc1cccnc1)N/C(=N/Cc1ccccc1)c1ccccc1
inactive | COc1ccc(/N=C(/NC(=S)NCc2cccnc2)c2ccccc2)cc1

Target: T1, Glycogen synthase kinase-3 beta
Assay: Inhibition of human recombinant GSK3beta after 30 mins by luminescence assay in presence of ATP
Target sequence in this assay (P49841 whole entry): as the sequence (P49841 whole entry, looked up) above

IC50 [µM] | SMILES
2.1 | c1ccc(-n2s/c(=N/Cc3cccnc3)nc2-c2cccc3ccccc23)cc1 [listing 2 of 3 here]
0.9 | c1ccc(-n2s/c(=N/Cc3cccnc3)nc2-c2cccc3ccccc23)cc1 [listing 3 of 3 here]
1 | O=[N+]([O-])c1ccc(-n2s/c(=N/Cc3cccnc3)nc2-c2ccccc2)cc1
1.8 | CCOC(=O)C/N=c1\nc(-c2ccccc2)n(-c2ccccc2)s1
2 | c1ccc(-c2n/c(=N\Cc3cccnc3)sn2-c2cccc3ccccc23)cc1
1 | CCOC(=O)C/N=c1\nc(-c2ccccc2)n(-c2ccc([N+](=O)[O-])cc2)s1
0.3 | CCCCC/N=c1\nc(-c2ccc(OC)cc2)n(-c2ccccc2)s1 [listing 2 of 2 here]
0.8 | CCCCCc1n/c(=N\Cc2cccnc2)sn1-c1ccccc1
1.1 | c1ccc(Cn2s/c(=N/Cc3cccnc3)nc2-c2ccccc2)cc1
1.4 | CCCCC/N=c1\nc(-c2ccccc2)n(-c2ccccc2)s1
0.3 | OCC/N=c1\nc(-c2ccccc2)n(-c2cccc3ccccc23)s1
